“Also recorded” adds a separate entry of the source.
How the values were obtained:
WT and PAR3^−/− mice [1] = test: Mechanical paw withdrawal threshold; assay type: in vivo, mouse
WT and PAR3^−/− mice [2] = test: Facial grimacing; assay type: in vivo, mouse; conditions: for facial grimacing, WT and PAR3^−/− / facial grimacing, PAR3^−/− and WT: male
WT and PAR3^−/− mice [3] = assay type: in vivo, mouse
WT and PAR3^−/− mice [4] = assay type: in vivo, mouse; remark: listed apart in the source
How it was run: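 Eight-week-old male mice were primed by intraplantar injection and allowed to recover completely (14 d), then given 100 ng PGE2 into the same hind paw. Facial expressions were video-recorded with mice placed individually in 9×5×5 cm cubicles, using an adapted mouse grimace scale protocol. Scores were averaged per time point for each cohort, with 4 mice per genotype.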

[5] = system: lamina IIo neurons in lumbar segments of mouse spinal cord
[6] = system: human A-498 carcinoma cells; conditions: ref [35]; cited from earlier work
mouse lung fibroblasts = conditions: ref [35]; cited from earlier work
rat astrocytes = conditions: ref [60]; cited from earlier work
[7] = system: human smooth muscle cells; conditions: ref [6]; cited from earlier work
WT and PAR3^−/− mice [8] = test: Thermal sensitivity; assay type: in vivo, mouse; conditions: C660, Hargreaves
[9] = system: HEK293 cells not induced to express PAR3; test: RTCA; assay type: cell-based; conditions: varying concentrations of C660; Cell Index
How it was run: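 Uninduced HEK293 Flp-In T-Rex cells were plated on poly-L-lysine E-plates in DMEM/F12 with 5% FBS, run alongside tetracycline-induced cells. Compound was added in quadruplicate at varying final concentrations once impedance stabilized (~6 h). Cell Index, calculated as (Zi−Z0)/15 Ω, was recorded every minute for 4 h, and peak changes after addition were taken.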

[10] = Solubility of the synthesized ligands; assay type: physicochemical; conditions: aqueous buffers (as printed for C751)
human PAR3 [11] = target: T1, human PAR3 (Homo sapiens, UniProt O00254); test: RTCA; assay type: cell-based
T1 sequence (O00254 22-374): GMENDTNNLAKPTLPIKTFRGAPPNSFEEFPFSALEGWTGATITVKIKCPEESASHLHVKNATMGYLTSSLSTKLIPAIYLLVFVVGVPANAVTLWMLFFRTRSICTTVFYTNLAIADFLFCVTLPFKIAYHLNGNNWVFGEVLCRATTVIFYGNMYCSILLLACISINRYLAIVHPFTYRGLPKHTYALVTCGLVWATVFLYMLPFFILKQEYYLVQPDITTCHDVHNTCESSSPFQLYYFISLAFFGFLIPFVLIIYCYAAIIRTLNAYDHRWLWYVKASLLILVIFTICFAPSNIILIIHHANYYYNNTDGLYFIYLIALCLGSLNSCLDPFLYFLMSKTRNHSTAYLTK
How it was run: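 HEK293 Flp-In T-Rex cells stably carrying human PAR3 were induced with tetracycline (0.3 or 1 μg/mL, 48 h), then plated on poly-L-lysine E-plates in DMEM/F12 with 5% FBS. At Cell Index stabilization (~6 h), compound was added in quadruplicate at varying final concentrations. CI was read every minute for 4 h. Peak CI changes were normalized to percent of the plate's peak response, and EC50 was fitted across multiple plates.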

Murine PAR3 = conditions: COS-7 cells transfected with murine PAR3; ref [47]; cited from earlier work
human PAR3 [12] = target: T1, human PAR3; conditions: COS-7 cells transfected with human PAR3; ref [30]; cited from earlier work
[13] = 2AT 30 pmol, hind paw, n = 4/group
[14] = primed with 2AT 30 pmol, i.pl, PGE2 100 ng after 14 d, n = 4/group
[15] = primed with IL-6 0.1 ng, i.pl, PGE2 100 ng after 14 d, n = 4/group
[16] = TFFLLR-NH2 100 μg, i.pl, male, n = 4/group
[17] = C660 30 pmol intraplantar, WT male mice, n = 4/group
[18] = thrombin 10 units, i.pl, male, n = 4/group
[19] = thrombin 10 units, i.pl, male, n = 4/group, listed as thrombin

## 2-aminothiazo-4-yl-LIGRL-NH2 [Compound 2AT, reference compound]
WT and PAR3^−/− mice [1]; 2AT 30 pmol, hind paw, male, n = 4/group
  mechanical hypersensitivity, WT and PAR3^−/−: significantly increased (A) mechanical hypersensitivity; also recorded: did not show any differences in acute responses in PAR3^−/− mice
WT and PAR3^−/− mice [1]; [13]
  duration of mechanical hypersensitivity, WT and PAR3^−/−: up to 5 hours
WT and PAR3^−/− mice [2]; [13]
  facial grimacing, WT and PAR3^−/−: significantly increased (A) mechanical hypersensitivity (B) and facial grimacing
  duration of facial grimacing, WT and PAR3^−/−: up to 5 hours
WT and PAR3^−/− mice [3]; primed with 2AT 30 pmol, i.pl, PGE2 100 ng after 14 d, WT
  duration of mechanical hyperalgesia after PGE2 (priming), WT: up to 24 hours
WT and PAR3^−/− mice [3]; [14]
  mechanical hyperalgesia after PGE2 (priming), WT and PAR3^−/−: profound deficit in priming in the PAR3^−/− mice; also recorded: robust in the WT group only; also recorded: loss of hyperalgesic priming
WT and PAR3^−/− mice [3]; primed with 2AT 30 pmol, i.pl, PGE2 100 ng after 14 d, unpaired t-test
  priming effect size (von Frey), WT vs PAR3^−/−: significant genotype difference between WT and PAR3^−/− groups
WT and PAR3^−/− mice [4]; [14]
  facial grimacing after PGE2 (priming), WT and PAR3^−/−: increased in both groups

## NC1=N[C@H](O)[C@H]2[C@H]3O[C@]4(O)O[C@@H]([C@@H](O)[C@@]2(N1)[C@@H]4O)[C@]3(O)CO [Tetrodotoxin (TTX), Tetrodotoxin, reference compound]
[5]
  effect of TTX on C660-induced increase of synaptic event frequency: did not influence the effect of C660 on the increased frequency of synaptic events

## AYPGKF-NH2 [reference compound]
WT and PAR3^−/− mice [1]; AYPGKF-NH2 100 μg, hind paw, male, n = 4/group
  paw withdrawal threshold, WT and PAR3^−/−: did not significantly change withdrawal thresholds and grimacing in WT while a transient effect was seen in PAR3^−/− mice; also recorded: did not change significantly in both WT and PAR3^−/− mice groups
WT and PAR3^−/− mice [2]; AYPGKF-NH2 100 μg, i.pl, PAR3^−/−, 1 hr post-injection, n = 4/group
  facial grimacing, PAR3^−/−, 1 hr: transiently increased
WT and PAR3^−/− mice [2]; AYPGKF-NH2 100 μg, i.pl, n = 4/group
  facial grimacing, WT and PAR3^−/−: did not significantly change withdrawal thresholds and grimacing in WT while a transient effect was seen in PAR3^−/− mice

## IL-6: inflammatory cytokine interleukin 6
WT and PAR3^−/− mice [3]; [15]
  hyperalgesic priming (paw withdrawal), PAR3^−/− vs WT: not significantly affected by PGE2 treatment in comparison to WT mice; also recorded: hyperalgesic priming was diminished as measured by mechanical hypersensitivity and grimacing in PAR3^−/− mice; also recorded: loss of hyperalgesic priming
WT and PAR3^−/− mice [4]; [15]
  hyperalgesic priming (facial grimacing), PAR3^−/− vs WT: not significantly affected by PGE2 treatment in comparison to WT mice; also recorded: hyperalgesic priming was diminished as measured by mechanical hypersensitivity and grimacing in PAR3^−/− mice

## TFFLLR-NH2 [reference compound]
WT and PAR3^−/− mice [1]; [16]
  mechanical hypersensitivity, PAR3^−/− vs WT: significantly more robust and prolonged in PAR3^−/− mice; also recorded: more marked in the latter group. Cumulatively, the genotypic differences throughout 48 hours post-injection were significant
  mechanical withdrawal threshold, WT and PAR3^−/−: induced mechanical hypersensitivity in both WT and PAR3^−/−; also recorded: significantly reduced mechanical withdrawal thresholds in WT and PAR3^−/− mice
WT and PAR3^−/− mice [2]; TFFLLR-NH2 100 μg, i.pl, PAR3^−/−
  duration of facial grimacing, PAR3^−/−: up to 5 hours
WT and PAR3^−/− mice [2]; TFFLLR-NH2 100 μg, i.pl, n = 4/group
  facial grimacing, PAR3^−/− and WT: induced prolonged facial grimacing in PAR3^−/− but not WT mice

## TFRGAP
[6]
  ERK activation, A-498 cells: induced extracellular regulated kinase (ERK) activation via PAR1 rather than PAR3
Mouse lung fibroblasts
  ERK activation, mouse lung fibroblasts: induced extracellular regulated kinase (ERK) activation via PAR1 rather than PAR3
Rat astrocytes
  Ca2+ response in rat astrocytes: elicited a Ca^2+ response in rat astrocytes
[7]
  Ca2+ response in human smooth muscle cells: elicited a Ca^2+ response in rat astrocytes [60] and human smooth muscle cells

## TFRGAPPNSFEEF-pego3-Hdc [Compound C660]
WT and PAR3^−/− mice [1]; C660 30 pmol intraplantar, PAR3^−/− male mice, n = 4/group
  paw withdrawal threshold, PAR3^−/−: induces mechanical hypersensitivity and facial grimacing in WT but not PAR3^−/− mice; also recorded: significantly reduced paw withdrawal thresholds in the WT but not PAR3^−/− group; also recorded: little acute effect; also recorded: absent in PAR3 deficient mice
WT and PAR3^−/− mice [1]; [17]
  duration of mechanical hypersensitivity, WT: up to 24 hrs
  paw withdrawal threshold, WT: induced mechanical hypersensitivity; also recorded: significantly reduced paw withdrawal thresholds; also recorded: prolonged mechanical hypersensitivity
WT and PAR3^−/− mice [8]
  heat sensitivity: did not note any changes in heat sensitivity in either strain of mice
[5]
  mEPSC amplitude: no change in amplitude
  mEPSC frequency: increased the frequency of mEPSCs
[9]
  RTCA response, cells not induced to express PAR3: did not show a response; also recorded: absent when PAR3 is not expressed
WT and PAR3^−/− mice [2]; C660 30 pmol intraplantar, 24 hr period, n = 4/group
  facial grimacing overall effect size, WT vs PAR3^−/−: did not differ significantly between groups
WT and PAR3^−/− mice [2]; C660 30 pmol intraplantar, PAR3^−/− mice
  facial grimacing, PAR3^−/−: facial grimacing in WT but not PAR3^−/− mice; also recorded: little acute effect
WT and PAR3^−/− mice [2]; [17]
  facial grimacing, WT: transient increase in facial grimacing was observed with the WT cohort at the 1 hr time point; also recorded: noted in WT mice, although changes were transient
WT and PAR3^−/− mice [3]; primed with C660 30 pmol, PGE2 100 ng i.pl after 14 days, PAR3^−/−, n = 4/group
  hyperalgesic priming (paw withdrawal), PAR3^−/−: partially attenuated in PAR3^−/− cohort; also recorded: greatly reduced
WT and PAR3^−/− mice [3]; primed with C660 30 pmol, PGE2 100 ng i.pl after 14 days, WT, n = 4/group
  hyperalgesic priming (paw withdrawal), WT: caused hyperalgesic priming in WT mice
WT and PAR3^−/− mice [4]; primed with C660 30 pmol, PGE2 100 ng i.pl after 14 days
  affective (grimace) response to PGE2 after priming, WT vs PAR3^−/−: robust affective response in WT but not PAR3^−/− mice

## TFRGAPPNSFEEF-pego3-KLIPAIYLLVFVVGV-amide [Compound C751]
[10]
  solubility: low solubility

## TFRGAPPNSFEEF-pego3-KRRPAIYLLVFVVGV-amide [Compound C752]
[10]
  solubility: improved
Human PAR3 [11]
  activity in RTCA: not active

## Thrombin
WT and PAR3^−/− mice [1]; [18]
  mechanical hypersensitivity, PAR3^−/− vs WT: significantly greater in PAR3^−/− mice at 1, 3, and 5 hours post-injection
  mechanical hypersensitivity, WT and PAR3^−/−: induced lasting mechanical hypersensitivity in both WT and PAR3^−/− mice
WT and PAR3^−/− mice [1]; [19]
  mechanical hypersensitivity, PAR3^−/− vs WT: significantly more robust and prolonged in PAR3^−/− mice
  mechanical hypersensitivity, WT and PAR3^−/−: induced mechanical hypersensitivity in both WT and PAR3^−/−
Murine PAR3
  signaling, murine PAR3: unable to signal on its own in response to thrombin
Human PAR3 [12]
  phosphoinositide signaling, human PAR3: able to trigger robust phosphoinositide signaling
WT and PAR3^−/− mice [2]; thrombin 10 units, i.pl, PAR3^−/−
  duration of facial grimacing, PAR3^−/−: up to 5 hours
WT and PAR3^−/− mice [2]; thrombin 10 units, i.pl, n = 4/group
  facial grimacing, PAR3^−/− and WT: significantly increased facial grimacing in PAR3^−/− but not WT mice

## carrageenan
WT and PAR3^−/− mice [1]; carrageenan, male mice (Supplementary Fig. S5A–B)
  acute response, WT vs PAR3^−/−: male WT and PAR3^−/− mice responded similarly to the inflammagen acutely
WT and PAR3^−/− mice [3]; carrageenan, 8-week old female mice (Supplementary Fig. S6A–D)
  acute response and hyperalgesic priming, female: loss of hyperalgesic priming occurred in both male and female mice
WT and PAR3^−/− mice [3]; primed with carrageenan, male mice (Supplementary Fig. S5C–D)
  hyperalgesic priming, PAR3^−/− vs WT, male: hyperalgesic priming was again reduced in the PAR3^−/− mice; also recorded: loss of hyperalgesic priming
